Data: ChEMBL document CHEMBL5154815, “A Series of Substituted Bis-Aminotriazines Are Activators of the Natriuretic Peptide Receptor C” (J Med Chem, 2022)
Calls of active or inactive are those of the source. The rule behind the calls is not given here.

Assays:
[1] = biological target: T1, Atrial natriuretic peptide receptor 3 (Rattus norvegicus, UniProt P41740); assay: Agonist activity at NPRC in rat small mesenteric arteries assessed as vasorelaxation preincubated with M372049 for 15 mins followed by compound treatment by Organ bath assay; assay type: tissue-based, Artery
T1 sequence (P41740 whole entry): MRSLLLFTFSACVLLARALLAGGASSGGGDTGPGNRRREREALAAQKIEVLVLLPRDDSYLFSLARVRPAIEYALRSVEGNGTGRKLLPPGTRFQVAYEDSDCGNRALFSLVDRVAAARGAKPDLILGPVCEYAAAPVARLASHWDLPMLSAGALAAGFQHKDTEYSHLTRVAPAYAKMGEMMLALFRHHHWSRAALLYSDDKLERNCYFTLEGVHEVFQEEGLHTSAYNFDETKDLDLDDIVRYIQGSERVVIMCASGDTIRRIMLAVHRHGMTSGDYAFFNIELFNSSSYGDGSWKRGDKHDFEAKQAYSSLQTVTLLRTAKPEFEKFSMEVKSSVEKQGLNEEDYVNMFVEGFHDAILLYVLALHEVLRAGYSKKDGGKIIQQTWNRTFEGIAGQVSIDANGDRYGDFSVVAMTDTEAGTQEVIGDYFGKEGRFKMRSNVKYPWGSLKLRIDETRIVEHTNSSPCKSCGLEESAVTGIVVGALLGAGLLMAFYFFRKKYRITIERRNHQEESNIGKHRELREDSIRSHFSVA

[2] = Half life in fasted C57BL/6 mouse at 3 mg/kg, iv by LC-MS/MS analysis; assay type: ADME, organism-based; conditions: in vivo
[3] = rat, hepatocytes, 20 min, 1 µM
Cytochrome P450 2C8 = biological target: T2, Cytochrome P450 2C8 (Homo sapiens, UniProt P10632); assay: Inhibition of CYP2C8 in human liver microsomes using amodiaquine as a substrate preincubated for 10 mins followed by NADPH addition and measured after 10 mins by LC/MS/MS analysis
T2 sequence (P10632 whole entry): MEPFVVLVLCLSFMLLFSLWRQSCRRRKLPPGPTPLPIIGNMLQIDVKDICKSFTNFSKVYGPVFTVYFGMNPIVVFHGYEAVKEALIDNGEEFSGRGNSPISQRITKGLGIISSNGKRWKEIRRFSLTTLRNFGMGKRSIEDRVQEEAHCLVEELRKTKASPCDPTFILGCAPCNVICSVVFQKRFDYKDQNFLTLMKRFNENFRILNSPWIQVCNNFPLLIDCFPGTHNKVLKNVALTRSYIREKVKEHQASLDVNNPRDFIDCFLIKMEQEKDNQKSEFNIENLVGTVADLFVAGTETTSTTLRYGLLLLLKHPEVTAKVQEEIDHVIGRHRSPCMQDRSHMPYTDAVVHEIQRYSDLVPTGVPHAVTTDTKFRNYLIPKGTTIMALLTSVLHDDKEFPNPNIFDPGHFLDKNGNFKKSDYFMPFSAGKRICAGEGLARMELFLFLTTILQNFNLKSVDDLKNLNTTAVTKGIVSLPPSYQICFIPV

[4] = Cmax in fasted C57BL/6 mouse at 10 mg/kg, po by LC-MS/MS analysis; assay type: ADME, organism-based; set-up: dose 10 mg/kg, route po; conditions: in vivo
How it was run: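 EDTA-K2 plasma was protein-precipitated with internal standard and centrifuged 20 min at 4 °C. Analysis by LC-MS/MS against a 1–1000 ng/mL calibration curve.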

[5] = biological target: T3, Atrial natriuretic peptide receptor 3 (Homo sapiens) (UniProt P17342); assay: Displacement of Flu-P19 probe from human NPR-C (27 to 541 residues) at 300 uM by fluorescence polarization analysis relative to control
T3 sequence (whole entry): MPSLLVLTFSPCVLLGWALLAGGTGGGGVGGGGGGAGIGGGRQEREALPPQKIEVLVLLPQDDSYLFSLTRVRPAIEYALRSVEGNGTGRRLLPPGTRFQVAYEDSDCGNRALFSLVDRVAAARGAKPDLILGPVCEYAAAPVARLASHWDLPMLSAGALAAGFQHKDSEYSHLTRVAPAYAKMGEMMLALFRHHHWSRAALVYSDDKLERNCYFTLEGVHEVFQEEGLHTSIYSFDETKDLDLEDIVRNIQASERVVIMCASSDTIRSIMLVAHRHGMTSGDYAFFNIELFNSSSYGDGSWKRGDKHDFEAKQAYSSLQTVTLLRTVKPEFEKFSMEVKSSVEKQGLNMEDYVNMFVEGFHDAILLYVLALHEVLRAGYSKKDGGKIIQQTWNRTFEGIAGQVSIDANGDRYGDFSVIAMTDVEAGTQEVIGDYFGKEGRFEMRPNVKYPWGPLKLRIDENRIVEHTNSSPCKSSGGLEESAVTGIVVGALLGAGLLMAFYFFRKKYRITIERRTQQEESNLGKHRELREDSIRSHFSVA
How it was run: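 Competition fluorescence polarization with NPR-C protein 20 nM and Flu-P19 probe 150 pM (final) in PBS-P with 1% DMSO final; samples were prepared on ice. Primary screen at 300 μM ligand. Read at 485 nm excitation / 520 nm emission. Signal normalized to buffer+probe and protein+probe controls; background blanked with buffer-only PBS-P/1% DMSO.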

Cytochrome P450 3A4 [6] = biological target: T4, Cytochrome P450 3A4 (Homo sapiens, UniProt P08684); assay: Inhibition of CYP3A4 in human liver microsomes using midazolam as a substrate preincubated for 10 mins followed by NADPH addition and measured after 20 mins by LC/MS/MS analysis
[7] = Oral bioavailability in fasted C57BL/6 mouse at 10 mg/kg by LC-MS/MS analysis; assay type: ADME, organism-based; conditions: in vivo
[8] = biological target: T5, Atrial natriuretic peptide receptor 3 (Homo sapiens, UniProt P17342); assay: Binding affinity to CM5 sensor chip immobilized human NPR-C (27 to 541 residues) assessed as dissociation constant by surface plasmon resonance analysis
T5 sequence (P17342 whole entry): T3 sequence (whole entry)

[9] = biological target: T6, Atrial natriuretic peptide receptor 3 (Rattus norvegicus) (UniProt P41740); assay: Agonist activity at NPRC in rat aorta assessed as inhibition of cANF4-23 induced vasorelaxation in presence of M372049 by Organ bath assay; assay type: tissue-based; conditions: filed as agonist
T6 sequence (whole entry): T1 sequence (P41740 whole entry)

[10] = Mean residence time (0 to infinity) in fasted C57BL/6 mouse at 3 mg/kg, iv by LC-MS/MS analysis; conditions: in vivo
[11] = Initial plasma concentration in fasted C57BL/6 mouse at 3 mg/kg, iv by LC-MS/MS analysis
Cytochrome P450 3A4 [12] = biological target: T4, Cytochrome P450 3A4; assay: Inhibition of CYP3A4 in human liver microsomes using testosterone as a substrate preincubated for 10 mins followed by NADPH addition and measured after 10 mins by LC/MS/MS analysis
[13] = Protein binding in human plasma by equilibrium dialysis assay
[14] = Volume of distribution at steady state in fasted C57BL/6 mouse at 3 mg/kg, iv by LC-MS/MS analysis; assay type: ADME, organism-based; conditions: in vivo, read-out: Vdss
[15] = Stability of compound in pooled human plasma assessed as half life measured upto 120 mins by LC/MS/MS analysis; conditions: 2 h
[16] = Mean residence time (0 to infinity) in fasted C57BL/6 mouse at 10 mg/kg, po by LC-MS/MS analysis; conditions: in vivo
[17] = Stability in Sprague-Dawley rat hepatocytes assessed as clearance per […] at 1 uM after 20 mins by LC-MS/MS analysis; assay type: ADME, cell-based, Hepatocyte

T4 sequence (P08684 whole entry): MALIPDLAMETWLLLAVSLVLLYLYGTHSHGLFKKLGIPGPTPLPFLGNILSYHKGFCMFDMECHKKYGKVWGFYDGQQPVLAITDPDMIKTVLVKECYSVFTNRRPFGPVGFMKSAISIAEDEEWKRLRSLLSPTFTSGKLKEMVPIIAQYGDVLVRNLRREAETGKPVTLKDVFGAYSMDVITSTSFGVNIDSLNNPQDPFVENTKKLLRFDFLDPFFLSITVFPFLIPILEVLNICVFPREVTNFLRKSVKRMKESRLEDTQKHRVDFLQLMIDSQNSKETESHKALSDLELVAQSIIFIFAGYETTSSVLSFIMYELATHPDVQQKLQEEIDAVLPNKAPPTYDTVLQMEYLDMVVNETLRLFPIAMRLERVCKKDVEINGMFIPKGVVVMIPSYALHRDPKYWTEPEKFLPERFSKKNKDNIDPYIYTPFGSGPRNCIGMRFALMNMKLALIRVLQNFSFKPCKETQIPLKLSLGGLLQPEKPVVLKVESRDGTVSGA

`CC(=O)Nc1ccc(Nc2ncnc(NCCC(=O)OC(C)(C)C)n2)cc1` gave an EC50 [1] of 8.64 µM, a half-life [2] of 34 min and a t1/2 [3] of 117.1 min. For the same compound, the IC50 (Cytochrome P450 2C8) was > 50 µM, the Cmax [4] was 612 ng/mL and the Activity [5] was < 17%. For the same compound, the IC50 (Cytochrome P450 3A4 [6]) was > 50 µM, the F [7] was 43.8% and the Kd [8] was 146 µM. For the same compound, the Activity [9] was “Active”, the MRT inf [10] was 15.7 min and the C0 [11] was 2330 ng/mL. The IC50 (Cytochrome P450 3A4 [12]) was > 50 µM, the PPB [13] was 71% and the Vd [14] was 1.75 L/kg. For the same compound, the t1/2 [15] was > 120 min, the MRT inf [16] was 79.8 min and the CLH [17] was 11.8 µL/min.
